From ChEMBL document CHEMBL2016495, “Design and synthesis of potent, isoxazole-containing renin inhibitors” (Bioorg Med Chem Lett, 2012)

Experiments:
Cytochrome P450 3A4 = Cytochrome P450 3A4 (Homo sapiens, UniProt P08684); experiment: Reversible inhibition of CYP3A4-mediated conversion of testosterone to 6-beta-hydroxy-testosterone after 30 mins; type: ADME
CYP3A4 = CYP3A4 (Homo sapiens, UniProt P08684); experiment: Inhibition of CYP3A4 assessed as time dependent inhibition of conversion of testosterone to 6-beta-hydroxy-testosterone at 10 uM; type: ADME; settings: probe testosterone
[1] = biological target: Voltage-gated inwardly rectifying potassium channel KCNH2 (Homo sapiens, UniProt Q12809); experiment: Binding affinity to human Erg
Renin [2] = biological target: T1, Renin (Homo sapiens, UniProt P00797); experiment: Inhibition of human recombinant renin using QXL520-Lys-His-Pro-Phe-His-Leu-Val-Ile-His-Lys-(5-FAM) as substrate pretreated for 10 mins measured after 1 hr by fluorescence analysis in presence of human plasma
T1 sequence (P00797 whole entry): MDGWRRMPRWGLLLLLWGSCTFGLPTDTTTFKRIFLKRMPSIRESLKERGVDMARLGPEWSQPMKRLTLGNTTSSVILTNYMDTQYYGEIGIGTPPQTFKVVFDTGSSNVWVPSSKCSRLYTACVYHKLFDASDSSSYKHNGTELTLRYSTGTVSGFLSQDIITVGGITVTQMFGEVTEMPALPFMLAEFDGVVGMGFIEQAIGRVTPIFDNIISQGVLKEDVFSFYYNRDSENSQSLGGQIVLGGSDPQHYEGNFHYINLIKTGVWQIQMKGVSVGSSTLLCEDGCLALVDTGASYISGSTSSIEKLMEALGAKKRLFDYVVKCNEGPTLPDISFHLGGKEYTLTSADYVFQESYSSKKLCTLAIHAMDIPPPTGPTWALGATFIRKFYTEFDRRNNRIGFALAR

Renin [3] = biological target: T1, Renin; experiment: Inhibition of human recombinant renin using DNP-Lys-His-Pro-Phe-His-Leu-Val-Ile-His-D,L-Amp as substrate after 3 hrs by fluorescence analysis
How it was run: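 Recombinant human renin at 100 pM, with or without inhibitor, and 6 µM Q-FRET substrate in 50 mM MOPS, 100 mM NaCl, pH 7.4, 0.002% Tween. Incubated at 37 °C for 3 h. Fluorescence (ex 328 / em 388 nm) was read at 0 and 3 h.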

[4] = Clearance in Sprague-Dawley rat at 3 mg/kg, po and 0.5 mg/kg, iv; type: ADME, organism-based; settings: in vivo
Rattus norvegicus [5] = experiment: Antihypertensive activity in double transgenic rat assessed as duration of decrease in blood pressure at 3 mg/kg, po; type: functional
[6] = AUC in Sprague-Dawley rat at 3 mg/kg, po; type: ADME, organism-based; parameters: dose 3 mg/kg, route oral; settings: plasma
How it was run: (§1)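 Rats dosed orally at 3 mpk as a solution in 0.5% methyl cellulose.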

[7] = Volume of distribution at steady state in Sprague-Dawley rat at 3 mg/kg, po and 0.5 mg/kg, iv; type: ADME, organism-based; settings: in vivo, read-out: Vdss
Rattus norvegicus [8] = experiment: Antihypertensive activity in double transgenic rat assessed as decrease in blood pressure at 3 mg/kg, po; type: functional
[9] = Half life in Sprague-Dawley rat at 3 mg/kg, po and 0.5 mg/kg, iv; type: ADME, organism-based; settings: in vivo; how it was run: as §1
[10] = Oral bioavailability in Sprague-Dawley rat at 3 mg/kg; type: ADME, organism-based; settings: in vivo; how it was run: as §1

Chain of Voltage-gated inwardly rectifying potassium channel KCNH2 (Q12809 whole entry): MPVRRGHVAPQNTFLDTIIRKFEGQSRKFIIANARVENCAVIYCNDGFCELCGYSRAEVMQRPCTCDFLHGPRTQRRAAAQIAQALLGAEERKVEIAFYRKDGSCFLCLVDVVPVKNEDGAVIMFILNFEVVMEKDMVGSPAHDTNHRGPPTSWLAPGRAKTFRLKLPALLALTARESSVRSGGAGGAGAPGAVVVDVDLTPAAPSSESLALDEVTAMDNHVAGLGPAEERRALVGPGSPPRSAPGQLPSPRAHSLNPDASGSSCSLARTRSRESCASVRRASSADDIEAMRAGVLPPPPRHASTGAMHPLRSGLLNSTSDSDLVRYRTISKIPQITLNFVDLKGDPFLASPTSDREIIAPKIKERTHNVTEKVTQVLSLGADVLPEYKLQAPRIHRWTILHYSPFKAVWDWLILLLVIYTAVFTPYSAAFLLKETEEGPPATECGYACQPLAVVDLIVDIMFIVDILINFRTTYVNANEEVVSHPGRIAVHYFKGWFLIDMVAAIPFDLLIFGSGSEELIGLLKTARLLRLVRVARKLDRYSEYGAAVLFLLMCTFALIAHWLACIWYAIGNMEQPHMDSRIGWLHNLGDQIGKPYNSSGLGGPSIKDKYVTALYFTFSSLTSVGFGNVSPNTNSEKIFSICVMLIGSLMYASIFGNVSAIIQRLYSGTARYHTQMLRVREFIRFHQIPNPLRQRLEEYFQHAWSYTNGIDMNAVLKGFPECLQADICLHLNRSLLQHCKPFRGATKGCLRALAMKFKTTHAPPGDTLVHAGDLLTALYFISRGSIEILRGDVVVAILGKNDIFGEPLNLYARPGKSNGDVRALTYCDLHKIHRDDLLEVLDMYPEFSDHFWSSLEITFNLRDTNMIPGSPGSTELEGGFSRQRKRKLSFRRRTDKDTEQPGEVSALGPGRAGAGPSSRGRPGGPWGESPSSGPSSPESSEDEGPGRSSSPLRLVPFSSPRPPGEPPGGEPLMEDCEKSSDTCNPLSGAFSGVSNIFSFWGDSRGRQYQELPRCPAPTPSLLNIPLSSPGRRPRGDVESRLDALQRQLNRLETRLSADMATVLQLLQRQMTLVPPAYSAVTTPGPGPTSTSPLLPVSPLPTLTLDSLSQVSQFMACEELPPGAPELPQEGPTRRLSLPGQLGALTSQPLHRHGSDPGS
Chain of CYP3A4 (P08684 whole entry): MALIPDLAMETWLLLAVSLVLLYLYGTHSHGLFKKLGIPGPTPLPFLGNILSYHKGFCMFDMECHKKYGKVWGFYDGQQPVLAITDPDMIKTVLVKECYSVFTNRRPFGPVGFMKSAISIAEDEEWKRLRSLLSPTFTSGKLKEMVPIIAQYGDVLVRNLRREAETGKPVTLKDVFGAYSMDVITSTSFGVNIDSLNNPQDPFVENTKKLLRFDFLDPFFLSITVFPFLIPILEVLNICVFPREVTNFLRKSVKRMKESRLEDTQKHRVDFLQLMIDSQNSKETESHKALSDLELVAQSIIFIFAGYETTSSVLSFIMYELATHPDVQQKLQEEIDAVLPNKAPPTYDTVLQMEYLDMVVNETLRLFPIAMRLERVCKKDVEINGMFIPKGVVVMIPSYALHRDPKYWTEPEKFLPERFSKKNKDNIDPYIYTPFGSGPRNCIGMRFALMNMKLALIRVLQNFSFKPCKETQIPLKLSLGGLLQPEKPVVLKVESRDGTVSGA
Chain of Cytochrome P450 3A4 (P08684 whole entry): as above

SMILES	IC50 (Cytochrome P450 3A4) [µM]	inhibition at 10 µM (CYP3A4) [%]	Ki [1] [µM]	IC50 (Renin [3]) [nM]	other results
CC(=O)NCCc1ccccc1-c1ccc([C@H]2CNCC[C@@H]2c2ccc(F)c(F)c2)c(Cl)c1	20	–	–	–	–
O[C@]1(c2ccc(F)c(F)c2)CCNC[C@@H]1c1cc(-c2ccc(F)cc2Br)no1	3	22	1.7	–	–
O[C@]1(c2ccc(F)c(F)c2)CCNC[C@@H]1c1cc(-c2c(Cl)cccc2Cl)no1	8	59	2.8	–	–
O[C@]1(c2ccc(F)c(F)c2)CCNC[C@@H]1c1cc(-c2ccc(F)cc2Cl)no1	7	36	–	–	IC50 (Renin [2]): > 9.5 µM
O[C@]1(c2ccc(F)c(F)c2)CCNC[C@@H]1c1onc(-c2ccccc2Cl)c1Br	18	76	–	1.14	–
O[C@]1(c2ccc(F)c(F)c2)CCNC[C@@H]1c1onc(-c2cccc(Cl)c2Cl)c1Br	19	60	–	–	–
Cc1cccc(-c2noc([C@H]3CNCC[C@]3(O)c3ccc(F)c(F)c3)c2Br)c1C	20	77	6	–	–
O[C@]1(c2ccc(F)c(F)c2)CCNC[C@@H]1c1onc(-c2c(Cl)cccc2Cl)c1Br	15	82	3.9	–	–
O[C@]1(c2ccc(F)c(F)c2)CCNC[C@@H]1c1onc(-c2cccc3ccccc23)c1Br	> 50	67	4.2	0.06	–
CC(=O)NCCc1ccccc1-c1noc([C@H]2CNCC[C@]2(O)c2ccc(F)c(F)c2)c1Br	45	74	–	–	–
CC(=O)NCCc1ccccc1-c1onc([C@H]2CNCC[C@]2(O)c2ccc(F)c(F)c2)c1Br	33	68	–	0.27	clearance [4]: 6.48 L/h/kg; Time (Rattus norvegicus [5]): 18 h; AUC [6]: 140 nM·h; Vd [7]: 36 L/kg; Activity (Rattus norvegicus [8]): 44 mmHg; half-life [9]: 5.7 h; bioavailability [10]: 16%
O[C@]1(c2ccc(F)c(F)c2)CCNC[C@@H]1c1cc(-c2c(Cl)cccc2Cl)on1	17	60	9.8	–	IC50 (Renin [2]): > 9.5 µM
CC(=O)NCCc1cc(F)ccc1-c1onc([C@H]2CNCC[C@]2(O)c2ccc(F)c(F)c2)c1Br	45	78	–	–	IC50 (Renin [2]): 0.0007 µM
CC(=O)NCCc1ccccc1-c1cc([C@H]2CNCC[C@]2(O)c2ccc(F)c(F)c2)no1	32	21	–	166	IC50 (Renin [2]): 0.331 µM
CC(=O)NCCc1ccccc1-c1onc([C@H]2CNCC[C@]2(O)c2ccc(F)c(F)c2)c1Cl	> 50	74	–	0.73	–
CC(=O)NCCc1ccccc1-c1onc([C@H]2CNCC[C@]2(O)c2ccc(F)c(F)c2)c1C(C)=O	8	32	–	–	–
CC(=O)NCCc1ccccc1-c1onc([C@H]2CNCC[C@]2(O)c2ccc(F)c(F)c2)c1C(C)O (stereo partly drawn)	> 50	48	–	–	–
CC(=O)NCCc1ccccc1-c1onc([C@H]2CNCC[C@@H]2c2ccc(F)c(F)c2)c1Br	13	75	19.5	–	–
CO[C@]1(c2ccc(F)c(F)c2)CCNC[C@@H]1c1noc(-c2ccccc2CCNC(C)=O)c1Br	28	60	–	0.17	–
CC(=O)NCCc1ccccc1-c1onc([C@H]2CNCC[C@]2(C(N)=O)c2ccc(F)c(F)c2)c1Br	–	–	30	0.22	IC50 (Renin [2]): 0.0006 µM
CC(=O)NCCc1ccccc1-c1onc([C@H]2CNCC[C@]2(OCC(O)CO)c2ccc(F)c(F)c2)c1Br (stereo partly drawn)	> 50	18	> 60	–	clearance [4]: 4.2 L/h/kg; Vd [7]: 12 L/kg; half-life [9]: 1.9 h; bioavailability [10]: 0%
COC[C@H](C)COCc1ccc([C@@]2(O)CCNC[C@@H]2c2noc(-c3ccccc3CCNC(C)=O)c2Br)cc1	29	10	31.2	0.26	clearance [4]: 7.44 L/h/kg; IC50 (Renin [2]): 0.00067 µM; Time (Rattus norvegicus [5]): 8 h; AUC [6]: 130 nM·h; Vd [7]: 12 L/kg; Activity (Rattus norvegicus [8]): 27 mmHg; half-life [9]: 1.4 h; bioavailability [10]: 18%
